The values below come from PMC6694902 (Journal of Taibah University Medical Sciences, 2017).

Experiment [1] deals with Klebsiella pneumoniae (MTCC 109). The note with it: reported earlier by the authors ref 6; cited from earlier work.
Experiment [2] has the same test system. Briefly: Minimum inhibitory concentration. Type of experiment: cell-based. The note with it: 31.25–500 µg/mL tested, 37 °C, 18–24 h. Put shortly: (§1)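 MIC was determined in nutrient agar wells seeded with bacteria (McFarland 0.5, 1.5 × 10^6 CFU/mL). E. coli (res) and S. aureus (res) were clinical isolates; K. pneumoniae was MTCC 109. DMF stocks at 1 mg/mL were diluted two-fold to five levels (31.25–500 µg/mL) in wells, with amoxicillin and ampicillin as references. Plates were incubated at 37 °C for 18–24 h.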

Experiment [3] is described as follows: DPPH radical scavenging assay. Format: biochemical. The note with it: mean ± S.D., n = 3; for IC50 (DPPH radical scavenging): graphically determined. Put shortly: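 DPPH scavenging, a modified method, was read as absorbance at 517 nm for test compounds at several concentrations. BHT served as standard, and DPPH in methanol served as control. Percent inhibition was calculated from control and sample absorbances, and IC50 was obtained graphically. Data were analysed by one-way ANOVA with Dunnett's post hoc test.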
In general terms: DPPH is a stable violet radical that fades when it is reduced.

The subject of experiment [4] is Cryptococcus neoformans. Briefly: Minimum inhibitory concentration. Particulars: 31.25–500 µg/mL tested, 37 °C, 18–24 h. Type of experiment: cell-based. The essentials:
(§2)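 MIC was determined in agar wells on Sabouraud dextrose agar seeded with the fungal strain (McFarland 0.5, 1.5 × 10^6 CFU/mL). DMF stocks at 1 mg/mL were diluted two-fold to five levels (31.25–500 µg/mL) and loaded into wells, with fluconazole as reference. After 18–24 h at 37 °C, the lowest inhibitory concentration was taken as the MIC.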

The subject of experiment [5] is Escherichia coli (res). As to the kind of experiment: Minimum inhibitory concentration. Type of experiment: cell-based. Particulars: 31.25–500 µg/mL tested, 37 °C, 18–24 h. The essentials:
as §1

The subject of experiment [6] is Klebsiella pneumoniae (MTCC 109). Briefly: Agar well diffusion, zone of inhibition. Format: cell-based. Particulars: mean ± S.D., n = 6. Put shortly:
(§3)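 Agar well diffusion on nutrient agar. K. pneumoniae MTCC 109 came from IMTECH; S. aureus (res) was an Utkal University isolate. Plates were seeded with 1.5 × 10^6 CFU/mL suspensions (McFarland 0.5). Test compounds were dissolved in DMF (1 mg/mL stock) and placed in wells, with amoxicillin and ampicillin as references. Plates were kept at 37 °C for 18–24 h, then zones were read.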
(In agar diffusion tests the substance spreads into inoculated agar from a disc or well.)

Experiment [7] has as its system Candida albicans (MTCC 3017). As to the kind of experiment: Agar well diffusion, zone of inhibition. Type of experiment: cell-based. The note with it: mean ± S.D., n = 6. Put shortly:
(§4)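 Agar well diffusion on Sabouraud dextrose agar. C. albicans MTCC 3017 came from IMTECH; C. neoformans was an Utkal University strain. Plates were seeded with 1.5 × 10^6 CFU/mL suspensions (McFarland 0.5). Test compounds were dissolved in DMF (1 mg/mL stock) and loaded into wells, with fluconazole as reference. Incubation was 37 °C for 18–24 h, and zones were measured.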

Experiment [8] has as its system Staphylococcus aureus (res). As to the kind of experiment: Minimum inhibitory concentration. Format: cell-based. Particulars: 31.25–500 µg/mL tested, 37 °C, 18–24 h. Put shortly:
as §1

In experiment [9] the test system is Staphylococcus aureus (res). Briefly: Agar well diffusion, zone of inhibition. Particulars: mean ± S.D., n = 6; resistant to norfloxacin, ofloxacin, ampicillin, cefotaxime. Format: cell-based. The essentials: as §3
Experiment [10] relates to Candida albicans (MTCC 3017). As to the kind of experiment: Minimum inhibitory concentration. Format: cell-based. Particulars: 31.25–500 µg/mL tested, 37 °C, 18–24 h. The essentials:
as §2

Experiment [11] deals with Cryptococcus neoformans. As to the kind of experiment: Agar well diffusion, zone of inhibition. Type of experiment: cell-based. Particulars: mean ± S.D., n = 6. Put shortly:
as §4

Experiment [12] deals with Escherichia coli (res). Briefly: Agar well diffusion, zone of inhibition. Format: cell-based. Particulars: mean ± S.D., n = 6; resistant to norfloxacin, ofloxacin, ampicillin, cefixime, nitrofurantoin. The essentials:
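Clinical isolate from a faecal sample (Bhubaneswar hospital). Nutrient agar plates were seeded with a 1.5 × 10^6 CFU/mL suspension matched to McFarland 0.5. Test compound was loaded into the agar wells from a DMF stock (1 mg/mL). Plates were incubated at 37 °C for 18–24 h and the inhibition zone was read. Amoxicillin and ampicillin were the reference antibiotics.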

Values joined by “and” are separate entries in the source; they are usually repeats but may differ in a detail not shown here. Identical values can stand only once.

Consider `COc1ccc(/N=C/c2cc(/N=N/c3cccc([N+](=O)[O-])c3)ccc2[O][Co][O]c2ccc(/N=N/c3cccc([N+](=O)[O-])c3)cc2/C=N/c2ccc(OC)cc2)cc1` [5a(Co Lig2), bis[2-{(E)-(4-methoxyphenylimino)methyl}-4-{(E)-(3-nitrophenyl)diazenylphenoxy}cobalt]], for which the “antibacterial activity against K. pneumoniae” value in [1] is recorded as “significant antibacterial activity”.
Regarding `Cc1cc(N=Nc2ccc([O][Co][O]c3ccc(N=Nc4ccc(Br)c(C)c4)cc3C=Nc3nc(-c4ccc(Cl)cc4)cs3)c(C=Nc3nc(-c4ccc(Cl)cc4)cs3)c2)ccc1Br` [Compound 6d, Bis[4-{(4-bromo-3-methylphenyl)diazenyl}-2-{(4-(4-chlorophenyl)thiazol-2-ylimino)methyl}phenoxy]cobalt], the “Minimum inhibitory concentration (MIC), K. pneumoniae” value in experiment [2] was determined as 31.25 µg/mL. Also, the “% Inhibition (DPPH)” value in experiment [3] (Conc. 10 μg/mL) stood at 36.53 ± 0.02 %; in [3] (Conc. 30 μg/mL), 43.03 ± 0.04%; in [3] (Conc. 50 μg/mL), 61.97 ± 0.08 %; in experiment [3] (Conc. 70 μg/mL) it was 73.78 ± 0.07%. The “IC50 (DPPH radical scavenging)” value in experiment [3] stood at 38 ± 1.4 µg/mL. In the experiment with Cryptococcus neoformans [4], the “Minimum inhibitory concentration (MIC), C. neoformans” value was found to be 250 µg/mL. In the experiment with Escherichia coli (res) [5], the “Minimum inhibitory concentration (MIC), E. coli (res)” value stood at 31.25 µg/mL. In [6], the “zone of inhibition, K. pneumoniae” value was 16.17 ± 2.99 mm and 16.17 ± 2.99^∗ mm. The “zone of inhibition, C. albicans” value in experiment [7] came to 12.67 ± 2.34 mm. The “Minimum inhibitory concentration (MIC), S. aureus (res)” value in experiment [8] is 31.25 µg/mL. Besides, in experiment [9], the “zone of inhibition, S. aureus (res)” value is 16.83 ± 2.71 mm and 16.83 ± 2.71^∗ mm. In addition, the “Minimum inhibitory concentration (MIC), C. albicans” value in experiment [10] was found to be 250 µg/mL. The “zone of inhibition, C. neoformans” value in the experiment on Cryptococcus neoformans [11] came to 12.17 ± 2.71 mm. The “zone of inhibition, E. coli (res)” value with Escherichia coli (res) [12] is 15.5 ± 3.21 mm and 15.5 ± 3.21^∗ mm.
As to `Cc1cc(N=Nc2ccc([O][Cu][O]c3ccc(N=Nc4ccc(Br)c(C)c4)cc3C=Nc3nc(-c4ccc(Cl)cc4)cs3)c(C=Nc3nc(-c4ccc(Cl)cc4)cs3)c2)ccc1Br` [Compound 6e, Bis[4-{(4-bromo-3-methylphenyl)diazenyl}-2-{(4-(4-chlorophenyl)thiazol-2-ylimino)methyl}phenoxy] copper,], the “Minimum inhibitory concentration (MIC), K. pneumoniae” value in experiment [2] is 31.25 µg/mL. The “% Inhibition (DPPH)” value in [3] (Conc. 10 μg/mL) turned out to be 31.24 ± 0.06%; in experiment [3] (Conc. 30 μg/mL) it was 41.31 ± 0.02%; in experiment [3] (Conc. 50 μg/mL) it was 51.77 ± 0.08%; in experiment [3] (Conc. 70 μg/mL), 79.89 ± 0.04%. Moreover, in [3], the “IC50 (DPPH radical scavenging)” value stood at 46 ± 0.98 µg/mL. Besides, the “Minimum inhibitory concentration (MIC), C. neoformans” value in the experiment on Cryptococcus neoformans [4] is 250 µg/mL. Further, in the experiment on Escherichia coli (res) [5], the “Minimum inhibitory concentration (MIC), E. coli (res)” value is 62.5 µg/mL. Also, the “zone of inhibition, K. pneumoniae” value in experiment [6] is reported as 15.83 ± 2.23 mm. Moreover, the “zone of inhibition, C. albicans” value in experiment [7] is listed as 11.17 ± 6.21 mm. The “Minimum inhibitory concentration (MIC), S. aureus (res)” value in experiment [8] was 62.5 µg/mL. For the same molecule, the “zone of inhibition, S. aureus (res)” value in [9] turned out to be 14.5 ± 1.52 mm. In [10], the “Minimum inhibitory concentration (MIC), C. albicans” value is 250 µg/mL. Moreover, in the experiment on Cryptococcus neoformans [11], the “zone of inhibition, C. neoformans” value is on record as 10.5 ± 1.52 mm. In the experiment on Escherichia coli (res) [12], the “zone of inhibition, E. coli (res)” value came to 14.83 ± 2.56 mm.
For “Bis[{4-((4-bromo-3-methylphenyl)diazenyl)-2-((4-phenylthiazol-2-limino)methyl)phenoxy}] cobalt [Compound 6a]”, the “Minimum inhibitory concentration (MIC), K. pneumoniae” value in experiment [2] is 31.25 µg/mL. The “% Inhibition (DPPH)” value in experiment [3] (Conc. 10 μg/mL) was found to be 29.72 ± 0.07%; in [3] (Conc. 30 μg/mL), 43.32 ± 0.11%; in experiment [3] (Conc. 50 μg/mL) it was 63.44 ± 0.07 %; in experiment [3] (Conc. 70 μg/mL), 83.02 ± 0.06%. Further, the “IC50 (DPPH radical scavenging)” value in [3] came to 36 ± 0.56 µg/mL. Also, in the experiment with Cryptococcus neoformans [4], the “Minimum inhibitory concentration (MIC), C. neoformans” value came out at 125 µg/mL. The “Minimum inhibitory concentration (MIC), E. coli (res)” value in the experiment on Escherichia coli (res) [5] came to 31.25 µg/mL. Moreover, the “zone of inhibition, K. pneumoniae” value in experiment [6] was 16.17 ± 1.94 mm and 16.17 ± 1.94^∗ mm. Besides, the “zone of inhibition, C. albicans” value in experiment [7] worked out at 12.83 ± 2.23 mm. Besides, the “Minimum inhibitory concentration (MIC), S. aureus (res)” value in experiment [8] is 31.25 µg/mL. For the same molecule, in experiment [9], the “zone of inhibition, S. aureus (res)” value was 20.83 ± 1.84 mm and 20.83 ± 1.84^∗ mm. Also, the “Minimum inhibitory concentration (MIC), C. albicans” value in experiment [10] is 31.25 µg/mL. For the same molecule, the “zone of inhibition, C. neoformans” value with Cryptococcus neoformans [11] is recorded as 13.67 ± 2.94 mm. Besides, the “zone of inhibition, E. coli (res)” value in the experiment with Escherichia coli (res) [12] is 16.67 ± 2.34 mm and 16.67 ± 2.34^∗ mm.
